Test results as given in paper PMC3227417 (Cancer prevention research (Philadelphia, Pa.), 2009).
Where two headings read alike, the source gives them in different places.

Experiments:
purified ovine COX-2 = molecular target: T1, purified ovine COX-2 (Ovis aries, UniProt P79208); test: COX-2 colorimetric enzyme assay with purified isozyme; assay type: biochemical
T1 sequence (P79208 17-603): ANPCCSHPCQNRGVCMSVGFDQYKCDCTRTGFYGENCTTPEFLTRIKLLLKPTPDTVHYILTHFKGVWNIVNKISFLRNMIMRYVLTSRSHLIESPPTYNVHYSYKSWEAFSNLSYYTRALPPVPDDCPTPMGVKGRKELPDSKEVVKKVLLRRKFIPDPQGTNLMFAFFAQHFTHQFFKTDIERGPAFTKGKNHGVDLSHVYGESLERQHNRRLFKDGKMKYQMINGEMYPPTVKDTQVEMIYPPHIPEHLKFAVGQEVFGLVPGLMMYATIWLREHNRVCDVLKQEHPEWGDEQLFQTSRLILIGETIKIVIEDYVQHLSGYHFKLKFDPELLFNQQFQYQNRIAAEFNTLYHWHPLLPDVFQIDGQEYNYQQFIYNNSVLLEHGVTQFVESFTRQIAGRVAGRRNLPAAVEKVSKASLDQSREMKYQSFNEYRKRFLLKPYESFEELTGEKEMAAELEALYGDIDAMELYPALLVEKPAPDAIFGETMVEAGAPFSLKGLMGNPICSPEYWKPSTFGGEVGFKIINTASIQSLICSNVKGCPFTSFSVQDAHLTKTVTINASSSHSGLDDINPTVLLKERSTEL

purified ovine COX-1 = molecular target: T2, purified ovine COX-1 (Ovis aries, UniProt P05979); test: COX-1 colorimetric enzyme assay with purified isozyme; assay type: biochemical
T2 sequence (P05979 25-600): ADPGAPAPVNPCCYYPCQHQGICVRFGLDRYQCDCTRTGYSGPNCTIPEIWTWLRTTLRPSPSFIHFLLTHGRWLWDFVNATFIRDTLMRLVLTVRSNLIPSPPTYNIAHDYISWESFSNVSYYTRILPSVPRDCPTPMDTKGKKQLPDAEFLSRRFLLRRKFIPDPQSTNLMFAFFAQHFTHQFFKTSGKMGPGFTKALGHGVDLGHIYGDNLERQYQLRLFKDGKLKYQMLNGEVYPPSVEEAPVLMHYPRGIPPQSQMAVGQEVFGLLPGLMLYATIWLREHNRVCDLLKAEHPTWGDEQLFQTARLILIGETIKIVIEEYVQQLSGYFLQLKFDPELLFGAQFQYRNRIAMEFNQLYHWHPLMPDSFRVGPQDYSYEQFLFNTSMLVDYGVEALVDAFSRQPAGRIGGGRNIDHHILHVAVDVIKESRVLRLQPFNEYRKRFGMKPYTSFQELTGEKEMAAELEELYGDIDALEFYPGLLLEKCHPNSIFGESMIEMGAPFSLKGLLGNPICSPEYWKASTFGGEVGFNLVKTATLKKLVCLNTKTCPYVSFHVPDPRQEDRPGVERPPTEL

HT-29 colon tumor cells [1] = test: Proliferation assay; assay type: cell-based, human; conditions: read-out: IC50 to inhibit DNA synthesis (3H-thymidine incorporation); HT-29, 72 h of treatment
[2] = Pharmacokinetic study, plasma levels after single gastric gavage; assay type: in vivo, mice; conditions: for plasma level: mice, ± SD
NCr-nu/nu mice = assay type: in vivo
[3] = test system: human HT-29 colon tumor xenograft; test: HT-29 colon tumor xenograft, treatment from day of tumor implantation; assay type: in vivo
HT-29 colon tumor cells [4] = test: TUNEL apoptosis assay; assay type: cell-based, human; conditions: 24 hours, vehicle 2.3%
Outline: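 HT-29 cells were seeded at 2 × 10^6 per 10 cm dish and grown 48 h. Medium was then replaced with test compound or vehicle for 24 h. Cells were fixed in 4% formalin on ice for 15 min. Strand breaks were labelled with BrdUrd, detected with anti-BrdUrd Alexa Fluor 488, and nuclei stained with propidium iodide. TUNEL-positive percentage was read by flow cytometry (≥10,000 events). Mean ± SE.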

HT-29 colon tumor cells [5] = test: Growth assay; assay type: cell-based, human; conditions: for continuous treatment required to reach maximum potency of growth inhibition: HT-29 time course
Outline: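 HT-29 cells were grown in RPMI 1640 with 5% FBS at 37°C under 5% CO2, using only cultures with >95% viability. Cells were seeded at 5,000/well, left 16 h, then treated continuously for 72 h at 37°C. Viable cell number was read as ATP luminescence (CellTiterGlo). A time course experiment used the same read-out. Mean, SE shown.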

[6] = test system: caspases 3 and 7 activity in HT-29 colon tumor cells; test: Caspase-Glo 3/7 apoptosis assay; assay type: cell-based, human; conditions: HT-29, 25 µmol/L
Outline: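 HT-29 cells were seeded at 10,000/well and grown 18–24 h before treatment. Treatment lasted 2–8 h: time course at 25 µmol/L, and dose-response at 5 h exposure. Caspase 3/7 activity was read as luminescence from substrate cleavage (Caspase-Glo 3/7).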

[7] = test system: human HT-29 colon tumor xenograft; test: HT-29 colon tumor xenograft, treatment of established tumors; assay type: in vivo, mice; conditions: for median number of days to reach a tumor weight of 2,000 mg: control 42.8 days; for median number of days to reach a tumor weight of 3,000 mg: control 52.2 days
[8] = purified COX-2 isozyme, arachidonic acid, 25°C, 5 min
[9] = purified COX-1 isozyme, arachidonic acid, 25°C, 5 min
[10] = read-out: COX-2 IC50, purified COX-2 isozyme, arachidonic acid, 25°C, 5 min
[11] = read-out: COX-1 IC50, purified COX-1 isozyme, arachidonic acid, 25°C, 5 min
[12] = 250 mg/kg twice daily gastric gavage, 55 days

Row | IC50 (purified ovine COX-2) [µM] | Compound | COX-2 IC50 (purified ovine COX-2; [8]) | IC50 (purified ovine COX-1) [µM] | COX-1 IC50 (purified ovine COX-1; [9]) | IC50 (HT-29 colon tumor cells [1]) [µM] | IC50 (purified ovine COX-2; [10]) [µM] | IC50 (purified ovine COX-1; [11]) [µM] | continuous treatment required to reach maximum potency of growth inhibition (HT-29 colon tumor cells [5]) | median number of days to reach a tumor weight of 2,000 mg [7] [days] | median number of days to reach a tumor weight of 3,000 mg [7] [days] | also measured
1 | > 300 | CC1=C(CC(=O)O)c2cc(F)ccc2/C1=C\c1ccc(S(C)(=O)=O)cc1 [Sulindac sulfone, sulindac sulfone] | lack both COX-1 and COX-2 inhibitory activity | > 300 | lack both COX-1 and COX-2 inhibitory activity |  |  |  |  |  |  | 
2 |  | CC1=C(CC(=O)O)c2cc(F)ccc2/C1=C\c1ccc([S+](C)[O-])cc1 (stereo not drawn) [Sulindac sulfoxide, sulindac] | lack both COX-1 and COX-2 inhibitory activity |  | lack both COX-1 and COX-2 inhibitory activity | 222 | > 300 | > 300 |  |  |  | plasma level ([2]; 1 h post gastric gavage of SSA (200 mg/kg)): 0.05 ± 0.04 µM; plasma level ([2]; 2 h post gastric gavage of SSA (200 mg/kg)): 0.06 ± 0.01 µM; plasma level ([2]; 4 h post gastric gavage of SSA (200 mg/kg)): 0.05 ± 0.01 µM; plasma level ([2]; 8 h post gastric gavage of SSA (200 mg/kg)): 0.05 ± 0.014 µM; plasma level ([2]; 16 h post gastric gavage of SSA (200 mg/kg)): BLD; plasma level ([2]; 24 h post gastric gavage of SSA (200 mg/kg)): BLD; tolerated dosage (NCr-nu/nu mice; mice, once daily gastric gavage, 20 days of treatment): ≤ 50 mg/kg
3 |  | CSc1ccc(/C=C2/C(C)=C(CC(=O)NCCN(C)C)c3cc(F)ccc32)cc1 [SSA] |  |  |  | 1.2 | 164 | > 300 | ~ 2 days | 40.8 | 53.2 | mean body weight loss averaged over the duration of treatment [3, 12]: 1.1%; mean body weight loss on any given day [3, 12]: ≤ 6%; mean tumor weight ([3]; day 55, 250 mg/kg twice daily, control 2,534 mg): 1,141 mg; percentage of apoptotic cells (TUNEL) (HT-29 colon tumor cells [4]; HT-29, 10 µmol/L): 3.6%; percentage of apoptotic cells (TUNEL) (HT-29 colon tumor cells [4]; HT-29, 25 µmol/L): 10.2%; percentage of apoptotic cells (TUNEL) (HT-29 colon tumor cells [4]; HT-29, 50 µmol/L): 91.8%; increase in potency compared with SS (growth inhibition) (HT-29 colon tumor cells [5]; HT-29 cell line): ~40 fold; plasma half-life ([2]; mouse, in vivo, po, 200 mg/kg): 9.9 h; optimum treatment time for caspase induction [6]: ~ 4 hours; tolerated dosage (NCr-nu/nu mice; mouse, in vivo): up to 300 mg/kg
4 |  | CCc1c2c(nc3ccc(OC(=O)N4CCC(N5CCCCC5)CC4)cc13)-c1cc3c(c(=O)n1C2)COC(=O)[C@]3(O)CC.Cl [Camptosar, irinotecan HCl] |  |  |  |  |  |  |  | 48.2 | 58.7 | 
5 | 2.7 | CS(=O)(=O)c1ccc(C2=C(c3ccccc3)C(=O)OC2)cc1 [Rofecoxib] |  |  |  |  |  |  |  |  |  | 
6 |  | CSc1ccc(/C=C2/C(C)=C(CC(=O)O)c3cc(F)ccc32)cc1 [SS, sulindac sulfide] |  | 1.8 |  |  |  |  | ~ 2 days |  |  | percentage of apoptotic cells (TUNEL) (HT-29 colon tumor cells [4]; HT-29, 100 µmol/L): 7.1%; percentage of apoptotic cells (TUNEL) (HT-29 colon tumor cells [4]; HT-29, 200 µmol/L): 49.9%
